Assay outcomes from PubChem BioAssay.
Hits are enriched below; roughly 3.2% of the tested compounds scored in any of these assays.
TRPML3 ag: human TRPML3 channel agonists, primary screen, cell-based, HEK293 TRPML3-YFP, Fluo-8 calcium fluorescence, 3 µM; 0.29% of 220,000 active; 100% = the carbachol control signal; activation, % at 3 µM;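 active = activation above its plate's cutoff, the mean activation of the plate's test wells plus 3 SD, cut at about 12% in these data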;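 also: 0% = DMSO only wells and 100% = carbachol wells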
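Test system – HEK293 line with stable expression of human TRPML3-YFP channel · Control set – carbachol 87 µM final as high control (100%), DMSO as low control (0%) · Signal – Fluo-8 calcium dye fluorescence, ex 470-495, em 515-575 nm · Incubation – 1-h 37 °C dye load, 5-s basal, 120-s post-compound reads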
OX1R antag-1: OX1R (HCRTR1) antagonists, primary screen, fluorescence, CHO/OX1R cells, Fluo-8 calcium, orexin A; Fluo-8 calcium fluorescence; inhibition, % at 5 µM; 0.43% of 330,000 active; AID 434989, 2010;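 active = inhibition above its plate's threshold, mean inhibition of all tested compounds on the plate plus 3 SD, cut at about 37% in these data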;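 also: 0% = orexin A challenge wells and 100% = SB-334867-A antagonist wells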
CHO parental Ca: ATP-evoked calcium signal inhibitors, parental CHO, primary screen, counter-screen for OX1R antagonist project, cell-based, fluorescence, Fluo-8 calcium dye; inhibition, % at 5.6 µM; 0.63% of 330,000 active; parental CHO-K1, ATP-induced calcium, Fluo-8 fluorescence;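 active = inhibition above that plate's mean sample inhibition plus 3 SD, cut at about 26% in these data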;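 also: 0% = ATP-challenged DMSO wells and 100% = DMSO wells without ATP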
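Test system: parental CHO cells; detection: calcium-sensitive Fluo-8 fluorescence; evaluation: percent inhibition of calcium signal; also added: ATP as calcium-mobilizing challenge; repeats: one well per compound; control set: ATP-challenged DMSO wells low, unchallenged DMSO wells high; compound: single nominal dose of 5.6 µM per compound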
OX1R antag-2: antagonists of human orexin 1 receptor (OX1R) | OX1R-expressing cells, FRET antagonist read-out | inhibition, % at 6.6 µM | 1.8% of 330,000 active; in the data active = inhibition mostly above about 38%, no sharp cut-off; inactive = mostly below about 40%;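 also: 0% = agonist challenge alone and 100% = reference antagonist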
GPR7 antag: GPR7 receptor antagonists, primary screen, cell-based, fluorescence, single concentration. GPR7-expressing cells, fluorescence antagonist assay. inhibition, % at 4.4 µM. 1.1% of 290,000 active. AID 1861, 2009; in the data active = inhibition above about 16%, passing the limit was not always enough;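 also: cells stimulated with the agonist NPW; 0% = agonist with vehicle and 100% = vehicle without agonist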
Target sequence (P48145 whole entry, looked up): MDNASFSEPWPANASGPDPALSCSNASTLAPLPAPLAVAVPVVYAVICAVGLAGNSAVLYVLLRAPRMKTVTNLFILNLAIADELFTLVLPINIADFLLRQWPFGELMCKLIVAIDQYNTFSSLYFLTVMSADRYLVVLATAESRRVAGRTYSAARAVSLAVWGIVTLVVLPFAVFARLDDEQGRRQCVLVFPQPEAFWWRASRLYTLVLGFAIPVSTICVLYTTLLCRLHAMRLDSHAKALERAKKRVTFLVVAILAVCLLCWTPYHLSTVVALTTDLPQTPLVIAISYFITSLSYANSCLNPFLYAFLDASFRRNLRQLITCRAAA
TRPN1 ag: zebrafish TRPN1 channel agonists, primary screen, cell-based, HEK293, calcium fluorescence. transient receptor potential cation channel N1 (TRPN1/NompC), Danio rerio. AID 1424, 2008. 0.18% of 220,000 active. activation, % at 3 µM. HEK293 zebrafish TRPN1-YFP, Fluo-8 calcium fluorescence; 100% = response to 87 µM carbachol;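 active = activation above its plate's cutoff, the mean activation of test wells on that plate plus 3 SD, cut at about 19% in these data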;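 also: 0% = DMSO alone and 100% = 87 µM carbachol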
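Material: zebrafish TRPN1-YFP in HEK293 cells. Doses: one dose of 3 µM, 0.3% DMSO. Incubation: dye 1 h 37 °C plus 30 min RT. Measured by: intracellular calcium fluorescence with Fluo-8.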
GPR7 antag conf: GPR7 receptor antagonists, confirmation, cell-based, fluorescence, single concentration; shares compounds with GPR7 antag; inhibition, % at 4.4 µM; GPR7-expressing cells, calcium fluorescence antagonist mode; 52% of 2,400 active; in the data active = inhibition above about 24%;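 also: stimulated with the GPR7 agonist NPW; 0% = agonist plus vehicle and 100% = vehicle alone without agonist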
MCHR1 antag: MCHR1 antagonists in cells, counter-screen for GPR7 antagonist project, cell-based, fluorescence, human; shares compounds with GPR7 antag; MCHR1-expressing cells, fluorescence antagonist assay; inhibition, % at 4.4 µM; 62% of 2,400 active; in the data active = inhibition above about 22%;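 also: 0% = vehicle with agonist and 100% = vehicle without agonist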
Active calls of the source: *; nt = no result shown; + = active, no number.

SMILES | TRPML3 ag | OX1R antag-1 | CHO parental Ca | OX1R antag-2 | GPR7 antag | TRPN1 ag | GPR7 antag conf | MCHR1 antag
CCCC(c1nnnn1Cc1ccco1)N1CCN(c2cc(Cl)ccc2C)CC1 (stereo unspecified) | 1 | 5 | -10 | 16 | 26* | -2 | 35* | 50*
COC1=C(c2ccccc2)C(=O)c2ccccc2C1=O | 0 | -1 | -7 | 39 | -9 | 1 | nt | nt
CC(=O)Nc1ccc(NS(=O)(=O)c2ccc(-c3cnc(C4CC4)o3)cc2)cc1 | nt | -15 | 4 | 15 | -18 | nt | nt | nt
O=NN(CCc1ccncc1)c1ccc(OCc2ccccc2)cc1 | 2 | 38* | 62* | 53 | 25* | 4 | 50* | 43*
COc1ccc(OC)c(N(CC(=O)N2CCC(C)CC2)S(=O)(=O)c2ccccc2)c1 | 8 | -21 | -15 | 31 | 26* | 0 | 21 | 18
O=C(NCCCN1CCOCC1)c1ccccc1N1C(=O)[C@@H]2Cc3c([nH]c4ccccc34)C(c3cccc(Cl)c3)N2C1=O (stereo partly specified) | nt | -17 | -8 | 2 | 27* | nt | 25* | 35*
CC(=O)c1cc(-c2ccccc2)n(CCC(=O)NC2CCC(C)CC2)c1C (stereo unspecified) | -1 | -8 | -24 | 17 | 23* | 0 | 5 | -5
O=C(CCn1ccnc1)Nc1ccc2ccccc2c1 | -1 | -10 | -2 | 11 | -3 | 1 | nt | nt
COc1cccc(NC(=O)COC(=O)c2c3c(nc4ccccc24)CCC(C)C3)c1 (stereo unspecified) | -2 | 13 | -4 | 36* | 39* | -2 | 26* | 63*
Nc1cnn(C2CCCO2)c(=O)n1 (stereo unspecified) | 1 | 0 | 2 | 10 | 24* | 1 | 0 | -5
Cc1ccnc(NS(=O)(=O)c2ccccc2)c1 | nt | -17 | -8 | 6 | 24 | nt | nt | nt
CN1CCN(C2=Cc3ccccc3Sc3cc(F)c(Cl)cc32)CC1 | 0 | -13 | -6 | 8 | 27* | 0 | 38* | 58*
Cc1cc(NC(=O)COC(=O)c2c(C)noc2C)ccc1Br | 0 | -10 | -5 | 18 | 36* | 1 | 18 | 25*
O=C(N/N=C/C=C\c1ccccc1[N+](=O)[O-])c1cccnc1 | 1 | 1 | -8 | 15 | -14 | 2 | nt | nt
FC(F)C(F)(F)c1cc(-c2ccc(Cl)cc2)n[nH]1 | 3 | 73* | 56* | 2 | 30* | 7 | 32* | 44*
Cc1ccc2oc(=O)n(CC(=O)c3ccc(F)cc3)c2c1 | -1 | -17 | -4 | -1 | 25* | -2 | -1 | 12
Cc1ccc(Nc2cc(C)nn2-c2nc(C)cc(C)n2)cc1 | 0 | -41 | -22 | 26 | -8 | -1 | nt | nt
COc1ccc(C2CC(c3cccc(OC)c3)n3nc(N)nc3N2)cc1 (stereo unspecified) | 0 | -4 | -9 | 6 | 39* | 1 | -3 | -9
CC(C)n1cc(/C=C/c2cc[n+](C)cc2)c2ccccc21 | nt | nt | nt | nt | 3 | nt | nt | nt
O=C(N=Nc1c(O)[nH]c2ccccc12)c1cc(NS(=O)(=O)c2cccs2)cc(NS(=O)(=O)c2cccs2)c1 | 0 | -1 | 10 | 14 | -4 | 1 | nt | nt
CC(C)Oc1ccc(C(CCN)C2CCCCC2)cc1 (stereo unspecified) | nt | -17 | 6 | -5 | 55* | nt | 49* | 67*
O=c1cc(N2CCN(Cc3ccccc3)CC2)[nH]c(=O)n1-c1ccc(Br)cc1 | 1 | -30 | -9 | 4 | 3 | 1 | nt | nt
COCC(C)n1c(SCc2ccc(OC)c(F)c2)nc2ccccc2c1=O (stereo unspecified) | 1 | nt | nt | nt | -6 | 0 | nt | nt
N#CC(C#N)=C1C=C2C=C(N3CCCCC3)CCC2CC1 (stereo unspecified) | 380* | 106* | 101* | 42 | 74* | + | 93* | 109*
O=[N+]([O-])c1ccc(O)c(/C=N/n2c(CO)nc3ccccc32)c1 | 2 | -4 | 15 | 2 | -21 | 4 | nt | nt
SMILES | TRPML3 ag | OX1R antag-1 | CHO parental Ca | OX1R antag-2 | GPR7 antag | TRPN1 ag | GPR7 antag conf | MCHR1 antag
Cn1c(=O)c2c(nc(CN3CCN(Cc4ccccc4)CC3)n2Cc2cccc(Cl)c2)n(C)c1=O | 0 | -30 | -4 | 15 | -6 | -1 | nt | nt
COC(=O)c1ccc(NC(=O)c2ccc3nccnc3c2)cc1 | nt | -10 | -15 | 39 | -6 | nt | nt | nt
CCN(/C=N/S(=O)(=O)c1ccc(Cl)cc1)CC | 1 | 1 | 6 | 3 | -4 | -1 | nt | nt
Cc1ccc(S(=O)(=O)N2CCCCC2)cc1C(=O)N(C)CCOc1ccccc1 | nt | -28 | -23 | 21 | 23* | nt | 20 | 22*
CN(C)CCCNS(=O)(=O)c1ccc(NC2CCCCCC2)c([N+](=O)[O-])c1 | nt | 18 | 28 | 18 | 23* | nt | 48* | 51*
Oc1ccc(-c2c(C3=CCCCC3)sc3ccccc23)cc1 | nt | -22 | -18 | 26 | -9 | nt | nt | nt
COc1ccc(SC[C@H](C)CN2CC[C@H](NC(=O)OCc3ccccc3)CCC2=O)cc1 | nt | 15 | -3 | 12 | nt | nt | nt | nt
Cn1c(N)c(C(=O)/C=C/c2ccccc2)c(=O)[nH]c1=O | 1 | -13 | -8 | -3 | -9 | 2 | nt | nt
CCCCN(C(=O)c1ccccc1OCc1ccc(F)cc1)c1c(N)n(CCC)c(=O)[nH]c1=O | nt | 11 | -23 | 66* | 30* | nt | 16 | 9
COc1ccc(N(CC(O)Cn2cnc3ccccc32)S(=O)(=O)c2ccc(C)cc2)cc1 (stereo unspecified) | -1 | -48 | -15 | 13 | -10 | -2 | nt | nt
O=S1(=O)CCN2C(Cc3ccc(SC(F)F)cc3)=CSC2=N1 | 1 | 9 | -10 | -8 | 24* | 2 | 17 | 12
O=C(Cc1cccs1)N(Cc1cccs1)C1(C(=O)NC2CCCC2)CCCCC1 | -2 | -6 | -7 | 16 | 47* | -1 | 37* | 51*
